Experimental data as given in ChEMBL document CHEMBL1143847, “Competitive inhibitors of the CphA metallo-beta-lactamase from Aeromonas hydrophila” (Antimicrob Agents Chemother, 2007).

Assays:
[1] = molecular target: Metallo beta-lactamase (Pseudomonas aeruginosa) (UniProt Q6TUJ4); assay: Inhibition of Pseudomonas aeruginosa 101/1477 metallo beta lactamase IMP1 expressed in Escherichia coli assessed as residual enzyme activity at 100 uM in absence of zinc
[2] = molecular target: Metallo beta-lactamase (Pseudomonas aeruginosa) (UniProt Q6TUJ4); assay: Inhibition of Pseudomonas aeruginosa 101/1477 metallo beta lactamase IMP1 expressed in Escherichia coli assessed as residual enzyme activity at 100 uM in presence of zinc chloride
Summary of the method: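 IMP-1 at 0.03–0.7 nM was preincubated 30 min at room temperature with 100 μM inhibitor in 20 mM HEPES pH 7.0 with 20 μg/ml BSA plus 100 μM ZnCl2. The reaction was then started with 100 μM imipenem. The initial rate of three samples was taken as mean percent of the rate without inhibitor ± SD.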

Bacillus cereus = assay: Inhibition of Bacillus cereus metallo beta lactamase Bc2 assessed as residual enzyme activity at 100 uM
[3] = Inhibition of metallo beta lactamase VIM2 assessed as residual enzyme activity at 100 uM
[4] = Inhibition of metallo beta lactamase VIM4 assessed as residual enzyme activity at 100 uM
[5] = molecular target: Beta-lactamase L1 (Stenotrophomonas maltophilia) (UniProt P52700); assay: Inhibition of Stenotrophomonas maltophilia metallo beta lactamase L1 assessed as residual enzyme activity at 100 uM
Fluoribacter gormanii = assay: Inhibition of Legionella gormani beta lactamase metallo FEZ1 expressed in Escherichia coli assessed as residual enzyme activity at 100 uM
Summary of the method: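 Purified enzyme (0.03–0.7 nM) in 20 mM HEPES pH 7.0 with 20 μg/ml BSA was preincubated 30 min at room temperature with 100 μM inhibitor, diluted from 10 mM DMSO stock. Nitrocefin (100 μM) was then added and the initial hydrolysis rate measured. Residual activity is the mean (±SD) of three samples as percent of the uninhibited rate.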

[6] = molecular target: Beta-lactamase (Aeromonas hydrophila) (UniProt Q44079); assay: Ratio of Kcat to Km for Aeromonas hydrophila beta lactamase CphA at pH 7.0
Summary of the method: (§1)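 Wild-type CphA kinetics with imipenem as substrate, measured in a mixed buffer adjusted to the stated pH with HCl or NaOH. The buffer held 40 mM sodium acetate, 20 mM each of cacodylate, MOPS, TAPS, CHES and CAPS, and 20 μg/ml BSA. Runs were at 30°C in thermostatted cells. Km and kcat came from initial rates. At pH 10 only kcat/Km was taken, because imipenem hydrolyses spontaneously.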

[7] = molecular target: Beta-lactamase (Aeromonas hydrophila) (UniProt Q44079); assay: Ratio of Kcat to Km for Aeromonas hydrophila beta lactamase CphA at pH 8.0; summary of the method: as §1
[8] = molecular target: Beta-lactamase (Aeromonas hydrophila) (UniProt Q44079); assay: Ratio of Kcat to Km for Aeromonas hydrophila beta lactamase CphA at pH 9.0; summary of the method: as §1
[9] = molecular target: Beta-lactamase (Aeromonas hydrophila) (UniProt Q44079); assay: Ratio of Kcat to Km for Aeromonas hydrophila beta lactamase CphA at pH 10.0; summary of the method: as §1

Beta-lactamase (Aeromonas hydrophila), sequence (Q44079 as listed by the source): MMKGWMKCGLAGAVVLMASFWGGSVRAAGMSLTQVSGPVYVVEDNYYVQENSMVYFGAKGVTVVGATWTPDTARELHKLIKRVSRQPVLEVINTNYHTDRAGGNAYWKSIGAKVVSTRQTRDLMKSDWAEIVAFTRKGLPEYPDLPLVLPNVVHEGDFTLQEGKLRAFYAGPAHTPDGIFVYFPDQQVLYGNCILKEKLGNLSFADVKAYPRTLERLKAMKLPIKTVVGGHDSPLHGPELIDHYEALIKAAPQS
Beta-lactamase L1 (Stenotrophomonas maltophilia), sequence (P52700 34-290 limits assumed): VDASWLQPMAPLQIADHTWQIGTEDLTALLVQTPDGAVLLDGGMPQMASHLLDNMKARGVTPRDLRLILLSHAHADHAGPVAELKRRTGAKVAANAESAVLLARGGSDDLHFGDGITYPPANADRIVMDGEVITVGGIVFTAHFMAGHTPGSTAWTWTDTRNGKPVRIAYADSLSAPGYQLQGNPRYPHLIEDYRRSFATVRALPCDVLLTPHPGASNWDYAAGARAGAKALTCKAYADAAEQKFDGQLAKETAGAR
Metallo beta-lactamase (Pseudomonas aeruginosa), sequence (Q6TUJ4 as listed by the source): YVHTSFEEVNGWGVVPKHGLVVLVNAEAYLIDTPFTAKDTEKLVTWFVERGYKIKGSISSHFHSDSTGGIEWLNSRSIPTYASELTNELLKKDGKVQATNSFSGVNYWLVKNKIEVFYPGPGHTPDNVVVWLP

SMILES | Activity [1] [%] | Activity [2] [%] | Activity (Bacillus cereus) [%] | Activity [3] [%] | Activity [4] [%] | Activity [5] [%] | Activity (Fluoribacter gormanii) [%] | Ratio [6] [µM⁻¹ s⁻¹] | Ratio [7] [µM⁻¹ s⁻¹] | Ratio [8] [µM⁻¹ s⁻¹] | Ratio [9] [µM⁻¹ s⁻¹]
O=C(O)c1ccccn1 | 31 | 54 | 95 | 80 | 59 | 29 | 62 | – | – | – | –
CC(O)[C@H]1C(=O)N2C(C(=O)O)=C(SCCNC=N)C[C@H]12 (single isomer, unassigned) | – | – | – | – | – | – | – | 1.8 | 1.7 | 0.78 | 0.44
O=C(O)c1ccnc(C(=O)O)c1 | 94 | 78 | 97 | 98 | 90 | 78 | 65 | – | – | – | –
O=C(O)c1cccc(C(=O)O)n1 | 2 | 72 | 95 | 96 | 88 | 92 | 77 | – | – | – | –
O=C(O)c1ccc(C(=O)O)nc1 | 99 | 81 | 99 | 97 | 97 | 94 | 80 | – | – | – | –
O=C(O)c1ccncc1C(=O)O | 91 | 88 | 97 | 92 | 100 | 97 | 93 | – | – | – | –
O=C(O)c1cccnc1C(=O)O | 89 | 67 | 98 | 106 | 73 | 93 | 62 | – | – | – | –
